Compound activity (PubChem BioAssay)
HTRA1 inh: HTRA1 serine protease inhibitors, primary screen, biochemical, fluorescence polarization, HTS; hit rate 0.5% among 340,000; recombinant HTRA1, FP-rhodamine activity-based probe; AID 504803, 2011; inhibition, % at 5.96 µM; in the data active = inhibition above about 36%;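 note: 0% = enzyme with DMSO and 100% = wells lacking enzyme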
ABHD4 inh: ABHD4 inhibitors, primary screen, biochemical, fluorescence polarization, mouse; (Lyso)-N-acylphosphatidylethanolamine lipase (Mus musculus), Q8VD66; purified mABHD4, FP-Rh probe fluorescence polarization; inhibition, % at 8.92 µM; hit rate 0.54% among 370,000; AID 720543, 2013;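 active = inhibition exceeding the mean over every tested compound plus 3 SD, cut at about 30% in these data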;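 note: 0% = plate median of compound wells and 100% = S159A mutant with DMSO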
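system = mouse ABHD4 enzyme, wild type | medium = HEPES pH 7.0, NaCl, Pluronic buffer | also added = FP-Rh probe | incubation = Enzyme–compound pre-incubation 45 min, then probe 60 min, both 25 °C | technique = fluorescence polarization, excitation 525 nm, emission 598 nm, BODIPY TMR filters | controls = S159A mutant high control, sample median low control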
SIAE primary: human SIAE inhibitors, primary screen, biochemical, fluorescence polarization, FP-Rh probe, 1536-well HTS | SIAE FP-Rh probe binding | inhibition, % at 9.66 µM | hit rate 0.69% among 370,000 | Sialate O-acetylesterase (Homo sapiens), Q9HAT2;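 active = inhibition above a cutoff: mean of compounds within the control limits plus 3 SD of those, cut at about 17% in these data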;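 note: 0% = plate median of compound wells and 100% = probe without SIAE protein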
PRMT1 FP inh: PRMT1 methyltransferase inhibitors, primary screen, biochemical, fluorescence polarization. Protein arginine N-methyltransferase 1 (Homo sapiens), Q99873. recombinant PRMT1, activity-based probe fluorescence polarization. inhibition, % at 2.79 µM. hit rate 1.3% among 370,000. AID 652257, 2013;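 active = inhibition above about 21% made by adding two undisclosed values, limit read from the data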
Target sequence (Q99873 whole entry, looked up): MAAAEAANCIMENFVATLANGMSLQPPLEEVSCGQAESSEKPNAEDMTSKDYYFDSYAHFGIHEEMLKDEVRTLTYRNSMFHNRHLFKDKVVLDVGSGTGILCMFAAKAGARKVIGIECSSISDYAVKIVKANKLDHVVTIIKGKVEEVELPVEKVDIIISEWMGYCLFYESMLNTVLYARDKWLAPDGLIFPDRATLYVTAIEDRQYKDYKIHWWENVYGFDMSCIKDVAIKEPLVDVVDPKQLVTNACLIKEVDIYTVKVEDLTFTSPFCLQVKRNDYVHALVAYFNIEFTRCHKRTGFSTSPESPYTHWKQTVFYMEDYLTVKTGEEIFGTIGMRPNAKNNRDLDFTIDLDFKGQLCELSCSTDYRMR
TCR-CD3 inh: inhibitors of human TCR-CD3 interaction, primary screen, biochemical, fluorescence, TAMRA-labeled TCR probe. T-cell receptor (TCR). inhibition, % at 9.4 µM. hit rate 0.37% among 360,000; in the data active = inhibition above about 19%;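 note: recombinant mutant TCR 2C K166C tagged with TAMRA read by polarization; 0% = receptor in buffer alone and 100% = receptor with positive control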
PRMT1 confirm: PRMT1 methyltransferase inhibitors, confirmation, biochemical, fluorescence polarization, triplicate. shares compounds with PRMT1 FP inh. recombinant His-PRMT1, activity-based probe fluorescence polarization. inhibition, % at 2.79 µM. hit rate 42% among 3,300. AID 687036, 2013;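 active = mean inhibition across replicates above the hit cutoff derived for the earlier primary screen, cut at about 22% in these data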
* = called active by the depositor; . = no result given. Most compounds without a hit are left out; they make up all but 2.6% or so of the library.

SMILES | HTRA1 inh | ABHD4 inh | SIAE primary | PRMT1 FP inh | TCR-CD3 inh | PRMT1 confirm
COc1ccc(N=Cc2sc(O)c3ccccc23)cc1 | 15.4 | 12.4 | 14.6 | -6.3 | 0.2 | .
COC(=O)C1=C(C)N(Cc2ccccc2C(F)(F)F)C(=NCc2ccc(OC)cc2)NC1c1ccccc1 (stereo not given) | . | 13.5 | 9.0 | 0.7 | 4.4 | .
Cc1ccc(SCC(=O)N=C2NC(=O)CS2)cc1 | 2.8 | 7.8 | -2.4 | 52.2* | 1.9 | 2.9
O=c1[nH]sc2ccccc12 | -4.3 | 4.7 | 8.4 | 72.3* | 1.9 | 85.6*
COc1ccc(C2C(C(=O)Nc3ccc(F)cc3)CCC(=O)N2c2ccc(OC)cc2)cc1 (stereo not given) | . | 6.8 | -1.0 | 1.3 | . | .
O=C1CSC(=S)N1N=Cc1ccccc1O | 8.2 | 14.8 | 4.0 | 53.1* | 1.1 | 73.6*
CN1c2ccsc2C(O)=C(C(=S)Nc2ccc(F)c(Cl)c2)S1(=O)=O | -12.1 | -17.3 | -2.8 | 30.2* | -3.5 | 20.6
COc1cc(CNc2ccc3[nH]c(=O)[nH]c3c2)ccc1OCc1ccccc1F | 10.1 | 9.6 | 2.8 | 29.4* | -6.4 | 10.4
CCOC(=O)CNC(=O)CSc1nc(-c2ccccc2)ns1 | 3.3 | -5.1 | -10.2 | 43.1* | -4.2 | 4.2
CC(=O)N1CCN(c2ccc(NC(=O)c3cccc(C)c3)cc2)CC1 | 5.2 | -2.9 | 0.6 | 0.8 | 1.8 | .
O=C(CCCCn1cnc2c(=S)nc[nH]c21)Nc1ccc(C(=O)O)cc1 | 6.1 | -2.6 | 0.8 | 30.3* | -10.8 | 10.3
CCN(CC)c1ccc(/C=N/n2c(-c3ccccc3Br)n[nH]c2=S)cc1 | -6.4 | -3.1 | 4.2 | 25.2* | -3.1 | 7.7
COC(=O)c1ccc(Cn2ccc3ccc(-c4ccc5ccn(C(=O)c6ccccc6C)c5c4)cc32)cc1 | . | -3.9 | 3.0 | -3.0 | . | .
Cc1ccc(S(=O)(=O)N2CCN(C(=O)CN3CCN(c4ccc(O)cc4)CC3)CC2)cc1 | 12.3 | 13.8 | 9.7 | 33.6* | 0.9 | 6.9
O=C(C1=C(O)C(=O)N(c2nccs2)C1c1ccccc1)c1cc2ccccc2o1 (stereo not given) | -10.1 | 12.9 | 3.0 | 91.9* | -11.8 | 131.5*
COc1ccc(C(=S)N2CCN(C)CC2)cc1Br | 2.9 | -6.4 | 4.9 | -2.1 | 2.9 | .
Cc1ccc2nc(-c3ccc(F)cc3)c(Cc3ccsc3)n2c1 | . | 4.7 | 12.3 | 3.5 | 0.3 | .
S=c1[nH]c2ccc3ccccc3c2[nH]1 | -0.1 | -1.5 | 2.2 | 1.0 | -4.9 | .
CCCCOCCCNC(=O)C[C@H]1C[C@@]2(C(=O)OC)C(=C[C@H](C(C)(C)C)O[C@@H]2C)N(Cc2cccc3ccccc23)C1=O | . | -5.9 | 2.0 | 2.0 | . | .
Cc1c(C2Nc3ccccc3NC3=C2C(=O)CC(C)(C)C3)cnn1C (stereo not given) | 6.3 | 9.6 | -3.4 | 26.7* | 7.0 | 0.4
Cc1cccc(CCNC(=O)Cn2nc(-c3ccccc3)ccc2=O)c1 | . | -0.8 | -0.5 | 3.7 | . | .
Cc1ccc(-n2c(CCC(=O)O)ccc2-c2cccs2)cc1C | -1.8 | -0.3 | 1.8 | 32.0* | -4.5 | 4.0
Cn1nc([N+](=O)[O-])c(C(C#N)c2ccccn2)c(Cl)c1=O (stereo not given) | 10.2 | 16.8 | 8.6 | 18.8 | 4.1 | .
CC(C)CCNC(=O)CSc1nc2c(c(=O)[nH]1)CCC2 | . | -0.3 | -0.5 | -3.8 | . | .
Cc1cc(C)cc(NC2=CC(=O)CC(c3ccco3)C2)c1 (stereo not given) | -3.1 | 8.4 | 6.1 | 2.2 | -1.1 | .
C/C(=N\NC(=S)NCCc1ccccc1)c1cccs1 | -23.8 | 2.6 | 3.1 | 29.3* | -1.9 | 11.8
Cc1ccc(CNC(=O)CSc2c3c(nc4ccc(Cl)cc24)CCCC3)o1 | -19.2 | 9.7 | -5.6 | 50.4* | -4.2 | 4.6
CCC(NC(=O)CCCN1C(=O)COc2ccc(C)cc21)c1ccccc1 (stereo not given) | . | -4.4 | 1.5 | -3.9 | . | .
